In ChEMBL document CHEMBL4673272, “Discovery of cyclic sulfonamide derivatives as potent inhibitors of SARS-CoV-2” (Bioorg Med Chem Lett, 2021):

Experiments:
SARS-CoV-2 = assay: Antiviral activity against SARS-CoV-2 betaCoV/KOR/KCDC03/2020 infected in African green monkey Vero cells assessed as inhibition of virus-induced cytopathic effect measured after 24 hrs by immunofluorescence assay; format: functional, organism-based; details: Severe acute respiratory syndrome coronavirus 2, betaCoV/KOR/KCDC03/2020, Vero
[1] = Cytotoxicity against African green monkey Vero cells infected with SARS-CoV-2 betaCoV/KOR/KCDC03/2020 assessed as reduction in cell viability measured after 72 hrs by CellTiter-Glo Luminescent Cell Viability Assay; format: cell-based; details: chlorocebus sabaeus
[2] = Selectivity index, ratio of CC50 for African green monkey Vero cells infected with SARS-CoV-2 betaCoV/KOR/KCDC03/2020 to IC50 for SARS-CoV-2 betaCoV/KOR/KCDC03/2020
[3] = Cmax in rat at 5 mg/kg, iv or 10 mg/kg, po; format: ADME, organism-based; parameters: dose 10 mg/kg; details: in vivo
Summary of the method: (§1)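 Rats, n = 3, were dosed at 5 mg/kg IV and 10 mg/kg PO. Cmax, T1/2, clearance and oral bioavailability (F) were derived from these two dosing routes.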

[4] = Half life in rat at 5 mg/kg, iv or 10 mg/kg, po; format: ADME, organism-based; details: in vivo; summary of the method: as §1
[5] = Clearance in rat at 5 mg/kg, iv or 10 mg/kg, po; format: ADME, organism-based; details: in vivo; summary of the method: as §1
[6] = Oral bioavailability in rat at 10 mg/kg; format: ADME, organism-based; details: in vivo; summary of the method: as §1
hERG (KCNH2) = hERG (KCNH2) (Homo sapiens, UniProt Q12809); assay: Inhibition of human ERG at 10 uM relative to control
Chain of hERG (KCNH2) (Q12809 whole entry): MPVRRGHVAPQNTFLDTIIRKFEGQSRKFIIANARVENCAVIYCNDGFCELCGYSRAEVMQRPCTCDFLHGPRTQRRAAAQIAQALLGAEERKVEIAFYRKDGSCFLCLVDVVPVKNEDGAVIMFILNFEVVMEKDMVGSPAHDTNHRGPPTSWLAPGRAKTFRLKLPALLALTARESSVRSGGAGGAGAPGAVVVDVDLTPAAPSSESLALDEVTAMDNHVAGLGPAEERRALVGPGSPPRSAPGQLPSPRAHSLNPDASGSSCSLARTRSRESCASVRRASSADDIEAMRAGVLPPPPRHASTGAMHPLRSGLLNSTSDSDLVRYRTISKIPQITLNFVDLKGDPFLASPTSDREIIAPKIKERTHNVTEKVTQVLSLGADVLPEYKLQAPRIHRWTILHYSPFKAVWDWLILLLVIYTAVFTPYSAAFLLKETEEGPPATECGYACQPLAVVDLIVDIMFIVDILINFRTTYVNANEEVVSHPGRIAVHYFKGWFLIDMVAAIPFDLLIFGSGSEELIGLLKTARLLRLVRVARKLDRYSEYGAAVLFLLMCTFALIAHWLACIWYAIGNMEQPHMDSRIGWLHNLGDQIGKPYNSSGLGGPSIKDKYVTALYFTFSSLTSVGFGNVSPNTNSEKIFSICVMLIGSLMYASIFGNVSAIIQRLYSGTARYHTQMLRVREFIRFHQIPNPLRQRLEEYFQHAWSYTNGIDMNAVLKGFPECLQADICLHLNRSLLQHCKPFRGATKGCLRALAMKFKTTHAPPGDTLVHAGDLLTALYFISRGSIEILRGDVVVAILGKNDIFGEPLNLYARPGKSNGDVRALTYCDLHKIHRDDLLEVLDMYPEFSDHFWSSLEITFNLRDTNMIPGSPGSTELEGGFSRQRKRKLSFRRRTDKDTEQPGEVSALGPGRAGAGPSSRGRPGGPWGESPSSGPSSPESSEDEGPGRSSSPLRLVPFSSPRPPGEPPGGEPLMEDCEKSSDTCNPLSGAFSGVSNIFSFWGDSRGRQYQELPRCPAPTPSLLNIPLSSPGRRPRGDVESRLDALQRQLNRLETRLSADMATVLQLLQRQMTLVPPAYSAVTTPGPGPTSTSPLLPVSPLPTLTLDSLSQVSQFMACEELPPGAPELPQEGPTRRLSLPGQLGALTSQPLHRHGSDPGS

[7] = Metabolic stability in human microsomes assessed as parent compound remaining incubated for 30 mins; format: ADME, Microsome; details: read-out: Stabilty
[8] = Metabolic stability in monkey microsomes assessed as parent compound remaining incubated for 30 mins; format: ADME, Macaca mulatta, Microsome; details: rhesus monkey, read-out: Stabilty
Vero = assay: Cytotoxicity against African green monkey Vero cells; format: cell-based; details: chlorocebus sabaeus
Summary of the method: (§2)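 Cell-line panel used for cytotoxicity: Vero, African green monkey kidney; HFL-1, human embryonic lung; L929 (NCTC clone 929), mouse fibroblast; NIH 3T3, mouse embryonic fibroblast; CHO-K1, Chinese hamster ovary. Values given in μM.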

HFL1 = assay: Cytotoxicity against human HFL-1 cells; format: cell-based; summary of the method: as §2
L929 = assay: Cytotoxicity against mouse L929 cells; format: cell-based; summary of the method: as §2
CHO-K1 = assay: Cytotoxicity against CHO-K1 cells; format: cell-based, Cricetulus griseus; details: chinese hamster; summary of the method: as §2
NIH3T3 = assay: Cytotoxicity against mouse NIH/3T3 cells; format: cell-based; summary of the method: as §2

Row | SMILES | IC50 (SARS-CoV-2) [µM] | CC50 at 72 h [1] [µM] | Ratio CC50/IC50 [2] | further results
1 | N#Cc1cccc(C(=O)C2=C(O)c3ccccc3S(=O)(=O)N2CC(=O)c2ccc(F)c(Cl)c2)c1 | > 25 | > 25 | 1 | –
2 | O=C(CN1C(C(=O)c2ccc(F)cc2)=C(O)c2ccccc2S1(=O)=O)Nc1cccc(OC(F)(F)F)c1 | 8.9 | > 25 | 2.7 | –
3 | O=C(CN1C(C(=O)c2ccccc2)=C(O)c2ccccc2S1(=O)=O)Nc1cccc(OC(F)(F)F)c1 | 11.5 | > 25 | 2.1 | –
4 | COc1ccc(C(=O)C2=C(O)c3ccccc3S(=O)(=O)N2CC(=O)Nc2ccc(C(F)(F)F)cc2)cc1 | 8.6 | > 25 | 2.5 | –
5 | N#Cc1ccc(C(=O)C2=C(O)c3ccccc3S(=O)(=O)N2CC(=O)Nc2ccc(C(F)(F)F)cc2)cc1 | 9.3 | > 25 | 1.4 | –
6 | COc1ccc(C(=O)C2=C(O)c3ccccc3S(=O)(=O)N2CC(=O)Nc2cccc(OC(F)(F)F)c2)cc1 | 11.6 | > 25 | 2 | –
7 | O=C(CN1C(C(=O)c2ccc(F)c(Cl)c2)=C(O)c2ccccc2S1(=O)=O)Nc1ccc(C(F)(F)F)cc1 | 2.5 | > 25 | 11.1 | –
8 | O=C(CN1C(C(=O)c2cccc(F)c2)=C(O)c2ccccc2S1(=O)=O)Nc1cccc(OC(F)(F)F)c1 | 10.1 | > 25 | 2.3 | –
9 | CCNC(=O)CN1C(C(=O)c2ccccc2)=C(O)c2ccccc2S1(=O)=O | > 25 | > 25 | 1 | –
10 | O=C(CN1C(C(=O)c2cccc(F)c2)=C(O)c2ccccc2S1(=O)=O)Nc1ccc(C(F)(F)F)cc1 | 7 | > 25 | 3.2 | –
11 | CNc1ccc2c(c1)S(=O)(=O)N(CC(=O)Nc1ccc(C(F)(F)F)cc1)C(C(=O)c1ccc(F)c(Cl)c1)=C2O | 13.8 | > 25 | 1.3 | –
12 | O=C(CN1C(C(=O)c2ccc(Cl)cc2)=C(O)c2ccccc2S1(=O)=O)Nc1cccc(OC(F)(F)F)c1 | 8.5 | > 25 | 2.9 | –
13 | CC(C)C(=O)C1=C(O)c2ccccc2S(=O)(=O)N1CC(=O)Nc1ccc(C(F)(F)F)cc1 | 7.3 | > 25 | 3 | –
14 | O=C(CN1C(C(=O)c2ccc(F)c(Cl)c2)=C(O)c2ccccc2S1(=O)=O)Nc1cccc(OC(F)(F)F)c1 | 9.2 | > 25 | 2.8 | –
15 | O=C(CN1C(C(=O)c2ccc(F)c(Cl)c2)=C(O)c2ccc(F)cc2S1(=O)=O)Nc1ccc(C(F)(F)F)cc1 | 0.88 | > 25 | 30.7 | Cmax [3]: 14330 ng/mL; t1/2 [4]: 18.5 h; CL [5]: 0.67 mL/min/kg; F [6]: 77%; inhibition at 10 µM (hERG (KCNH2)): < 1%; remaining at 0.5 h [7]: 93%; remaining at 0.5 h [8]: 61%; Activity (Vero): 42.1 µM; Activity (HFL1): 44.2 µM; Activity (L929): 31.4 µM; Activity (CHO-K1): 10.6 µM; Activity (NIH3T3): 68 µM
16 | CCC(CC)COC(=O)[C@H](C)N[P@](=O)(OC[C@H]1O[C@@](C#N)(c2ccc3c(N)ncnn23)[C@H](O)[C@@H]1O)Oc1ccccc1 [REMDESIVIR] | 7.01 | > 25 | 3.6 | –
17 | O=C(CN1C(C(=O)c2ccc(F)cc2)=C(O)c2ccccc2S1(=O)=O)Nc1ccc(C(F)(F)F)cc1 | 5.3 | > 25 | 4.7 | –
18 | O=C(CN1C(C(=O)c2ccc(F)c(Cl)c2)=C(O)c2ccc(F)cc2S1(=O)=O)Nc1cccc(Cl)c1 | 2.2 | > 25 | 12.1 | –

Row | SMILES | IC50 (SARS-CoV-2) [µM] | CC50 at 72 h [1] [µM] | Ratio CC50/IC50 [2] | further results
19 | O=C(CN1C(C(=O)c2ccc(F)cc2)=C(O)c2ccccc2S1(=O)=O)Nc1ccccc1Cl | > 25 | > 25 | 1 | –
20 | O=C(CN1C(C(=O)c2ccc(F)c(Cl)c2)=C(O)c2ccc(F)cc2S1(=O)=O)Nc1cccc(OC(F)(F)F)c1 | 3.1 | > 25 | 8.9 | –
21 | O=C(CN1C(C(=O)c2ccc(F)cc2)=C(O)c2ccccc2S1(=O)=O)Nc1ccccc1 | > 25 | > 25 | 1 | –
22 | CC(C)C(=O)C1=C(O)c2ccccc2S(=O)(=O)N1CC(=O)Nc1cccc(OC(F)(F)F)c1 | 10.8 | > 25 | 1.9 | –
23 | O=C(CN1C(C(=O)c2ccc(F)cc2)=C(O)c2ccccc2S1(=O)=O)Nc1cccc(F)c1 | 15.3 | > 25 | – | –
24 | O=C(CN1C(C(=O)c2ccccc2)=C(O)c2ccccc2S1(=O)=O)NC1CCCCC1 | > 25 | > 25 | 1 | –
25 | N#Cc1cccc(C(=O)C2=C(O)c3ccccc3S(=O)(=O)N2CC(=O)Nc2cccc(OC(F)(F)F)c2)c1 | 14.3 | > 25 | 1.6 | –
26 | O=C(C1=C(O)c2ccccc2S(=O)(=O)N1Cc1ccccc1)c1ccccc1 | > 25 | > 25 | 1 | –
27 | CCN(CC)CCCC(C)Nc1ccnc2cc(Cl)ccc12 (centres undefined) [CHLOROQUINE] | 8 | > 25 | 3.1 | –
28 | O=C(CN1C(C(=O)c2cccc(Cl)c2)=C(O)c2ccccc2S1(=O)=O)Nc1cccc(OC(F)(F)F)c1 | 11.9 | > 25 | 2.1 | –
29 | O=C(CN1C(C(=O)c2cccc(Cl)c2)=C(O)c2ccccc2S1(=O)=O)Nc1ccc(C(F)(F)F)cc1 | 4.1 | > 25 | 5.8 | –
30 | N#Cc1ccc(C(=O)C2=C(O)c3ccccc3S(=O)(=O)N2CC(=O)c2ccc(F)c(Cl)c2)cc1 | > 25 | > 25 | 1 | –
31 | O=C(/C=C/N1C(C(=O)c2ccc(F)c(Cl)c2)=C(O)c2ccccc2S1(=O)=O)Nc1cccc(OC(F)(F)F)c1 | 6.6 | > 25 | 3.6 | –
32 | CN1CCN(c2ccc3c(c2)S(=O)(=O)N(CC(=O)Nc2ccc(C(F)(F)F)cc2)C(C(=O)c2ccc(F)c(Cl)c2)=C3O)CC1 | 14 | > 25 | 1.6 | –
33 | O=C(CN1C(C(=O)c2ccc(Cl)cc2)=C(O)c2ccccc2S1(=O)=O)Nc1ccc(C(F)(F)F)cc1 | 4 | > 25 | 6 | –
34 | N#Cc1cccc(C(=O)C2=C(O)c3ccccc3S(=O)(=O)N2CC(=O)Nc2ccc(C(F)(F)F)cc2)c1 | 10.7 | > 25 | 1.5 | –
35 | N#Cc1ccc(C(=O)C2=C(O)c3ccccc3S(=O)(=O)N2CC(=O)Nc2cccc(OC(F)(F)F)c2)cc1 | 14.3 | > 25 | 1.6 | –
36 | O=C(O)/C=C/N1C(C(=O)c2ccc(F)c(Cl)c2)=C(O)c2ccccc2S1(=O)=O | > 25 | > 25 | 1 | –
